Calls of active or inactive are those of the source. The rule behind the calls is not given here.
Key:
Bcr/Abl fusion protein = Bcr/Abl fusion protein (Homo sapiens, UniProt P00519); assay: Inhibition of BCR fused full length human recombinant N-terminal His-tagged ABL (2 to 1130 residues) expressed in baculovirus expression system using FL-peptide 2 substrate preincubated for 10 mins followed by substrate addition measured after 60 mins by mobility shift assay
[1] = biological target: MAP kinase-interacting serine/threonine-protein kinase 1/2 (Homo sapiens, UniProt Q9HBH9+Q9BUB5); assay: Inhibition of MNK1/MNK2 in human HeLa cells assessed as reduction in phosphorylation of eIF4E at Ser209 after 2 hrs by AlphaScreen SureFire assay; type: cell-based
Summary of the method: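 HeLa cells were grown in DMEM with 10% FBS and penicillin/streptomycin, seeded at 30,000 per well and left 24 h. They were then exposed to serially diluted compound in serum-free DMEM for 2 h at 37 °C and lysed with shaking for 20 min. Phospho-eIF4E Ser209 was read by AlphaScreen SureFire with 2 h acceptor and 2 h donor steps at room temperature. Dose response was run in triplicate.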

K562 [2] = assay: Antiproliferative activity against human K562 cells over expressing eIF4E after 48 hrs by Cell-Titer-Glo luminescent cell viability assay; type: functional; conditions: K562, 48 h
Summary of the method: (§1)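 Cells seeded at 5000 per well in growth medium, exposed to serial doses from 0.003 μM to 50 μM for 48 h at 37 °C, 5% CO2. Viability was read by CellTiter-Glo luminescence and GI50 taken from the dose-response curve. Dose response was run in triplicate and the curve repeated twice. K562 eIF4E-overexpressing cells were cultured in RPMI with 10% FBS.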

K562 [3] = assay: Antiproliferative activity against human K562 cells after 48 hrs by Cell-Titer-Glo luminescent cell viability assay; type: functional; conditions: K562, 48 h; summary of the method: as §1
[4] = Antiproliferative activity against human EM2 cells after 48 hrs by Cell-Titer-Glo luminescent cell viability assay; type: functional; conditions: EM-2, 48 h; summary of the method: as §1
[5] = biological target: Tyrosine-protein kinase ABL1 (Homo sapiens) (UniProt P00519); assay: Inhibition of ABL1 in human K562 cells over expressing eIF4E assessed as reduction in phosphorylation of Crkl at Tyr207 after 24 hrs by Western blot analysis; type: cell-based
Summary of the method: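 K562 eIF4E-overexpressing cells were treated at 100, 500 and 1000 nM for 24 h and lysed in RIPA buffer with SDS and protease/phosphatase inhibitors. Equal protein was resolved on 4-12% Bis-Tris gels and blotted to PVDF, with blocking in 5% BSA/PBST. The blot was probed overnight at 4 °C with a Bcr/Abl activity antibody cocktail for Crkl and phospho-Crkl Tyr207, and detected by ECL chemiluminescence.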

[6] = biological target: Mast/stem cell growth factor receptor Kit (Homo sapiens, UniProt P10721); assay: Inhibition of human recombinant c-KIT expressed in insect cells using Poly(Glu:Tyr) as substrate in presence of [gamma32P]ATP
[7] = biological target: T1, Receptor-type tyrosine-protein kinase FLT3 (Homo sapiens, UniProt P36888); assay: Inhibition of human recombinant FLT3 expressed in sf21 cells using Poly(Glu:Tyr) as substrate in presence of [gamma32P]ATP
T1 sequence (P36888 whole entry): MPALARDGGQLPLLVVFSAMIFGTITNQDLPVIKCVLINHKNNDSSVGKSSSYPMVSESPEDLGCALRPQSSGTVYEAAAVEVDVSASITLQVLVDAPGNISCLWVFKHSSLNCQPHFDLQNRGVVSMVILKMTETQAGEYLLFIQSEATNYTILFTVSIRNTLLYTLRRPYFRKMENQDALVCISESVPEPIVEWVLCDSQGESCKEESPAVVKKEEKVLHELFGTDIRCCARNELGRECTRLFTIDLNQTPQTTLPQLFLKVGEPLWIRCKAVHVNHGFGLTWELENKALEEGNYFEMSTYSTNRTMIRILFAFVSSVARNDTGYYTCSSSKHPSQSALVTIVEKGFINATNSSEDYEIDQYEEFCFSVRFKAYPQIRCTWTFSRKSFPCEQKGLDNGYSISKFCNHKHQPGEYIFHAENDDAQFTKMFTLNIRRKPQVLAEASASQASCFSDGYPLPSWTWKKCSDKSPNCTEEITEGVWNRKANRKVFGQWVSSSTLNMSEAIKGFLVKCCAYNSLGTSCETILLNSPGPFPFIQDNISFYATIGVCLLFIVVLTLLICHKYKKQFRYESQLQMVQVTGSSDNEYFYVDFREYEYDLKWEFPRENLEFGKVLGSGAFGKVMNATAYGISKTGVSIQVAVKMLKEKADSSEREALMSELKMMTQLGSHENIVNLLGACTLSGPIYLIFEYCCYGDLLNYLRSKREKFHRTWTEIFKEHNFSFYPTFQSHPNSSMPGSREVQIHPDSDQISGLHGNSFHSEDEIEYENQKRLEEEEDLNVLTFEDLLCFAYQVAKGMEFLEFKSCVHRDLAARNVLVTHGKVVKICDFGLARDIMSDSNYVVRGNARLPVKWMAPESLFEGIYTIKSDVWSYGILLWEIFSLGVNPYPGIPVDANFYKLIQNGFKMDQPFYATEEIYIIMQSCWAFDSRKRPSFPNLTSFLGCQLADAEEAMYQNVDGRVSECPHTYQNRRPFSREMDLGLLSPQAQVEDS

[8] = biological target: Vascular endothelial growth factor receptor 2 (Homo sapiens, UniProt P35968); assay: Inhibition of human recombinant VEGFR2 expressed in sf21 cells using Poly(Glu:Tyr) as substrate in presence of [gamma32P]ATP
[9] = biological target: T2, Platelet-derived growth factor receptor alpha (Homo sapiens, UniProt P16234); assay: Inhibition of human recombinant PDGFRalpha expressed in sf21 cells using Poly(Glu:Tyr) as substrate in presence of [gamma32P]ATP
Cytochrome P450 2D6 = Cytochrome P450 2D6 (Homo sapiens, UniProt P10635); assay: Inhibition of CYP2D6 (unknown origin); type: ADME
[10] = Plasma protein binding in human; type: ADME, cell-free; conditions: read-out: PPB (converted)
[11] = biological target: Receptor-type tyrosine-protein kinase FLT3 (Homo sapiens) (UniProt P36888); assay: Inhibition of human recombinant FLT3 expressed in sf21 cells at 1 uM using Poly(Glu:Tyr) as substrate in presence of [gamma32P]ATP
Mus musculus = assay: In vivo inhibition of MNK1/MNK2 in NOD-SCID mouse tumor xenografted with human K562 cells over expressing eIF4E assessed as inhibition of eIF4E phosphorylation at Ser209 at 50 mg/kg, po qd adminstered through oral gavage measured 4 hrs post dose by AlphaScreen SureFire assay; type: functional, organism-based
Summary of the method: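 Tumors were excised after the final day-14 oral dose (50 mg/kg) and flash frozen, then homogenized in SureFire lysis buffer with protease and phosphatase inhibitors. Lysate protein was normalized to 0.5 mg/mL by A280. Phospho-eIF4E Ser209 was read by AlphaScreen SureFire with 2 h acceptor and 2 h donor incubations at room temperature. Inhibition was calculated against the 0 h control signal.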

[12] = biological target: T2, Platelet-derived growth factor receptor alpha; assay: Inhibition of human recombinant PDGFRalpha expressed in sf21 cells at 1 uM using Poly(Glu:Tyr) as substrate in presence of [gamma32P]ATP
[13] = biological target: Platelet-derived growth factor receptor beta (Homo sapiens, UniProt P09619); assay: Inhibition of human recombinant PDGFRbeta expressed in sf21 cells at 1 uM using Poly(Glu:Tyr) as substrate in presence of [gamma32P]ATP
Platelet-derived growth factor receptor beta, sequence (P09619 whole entry): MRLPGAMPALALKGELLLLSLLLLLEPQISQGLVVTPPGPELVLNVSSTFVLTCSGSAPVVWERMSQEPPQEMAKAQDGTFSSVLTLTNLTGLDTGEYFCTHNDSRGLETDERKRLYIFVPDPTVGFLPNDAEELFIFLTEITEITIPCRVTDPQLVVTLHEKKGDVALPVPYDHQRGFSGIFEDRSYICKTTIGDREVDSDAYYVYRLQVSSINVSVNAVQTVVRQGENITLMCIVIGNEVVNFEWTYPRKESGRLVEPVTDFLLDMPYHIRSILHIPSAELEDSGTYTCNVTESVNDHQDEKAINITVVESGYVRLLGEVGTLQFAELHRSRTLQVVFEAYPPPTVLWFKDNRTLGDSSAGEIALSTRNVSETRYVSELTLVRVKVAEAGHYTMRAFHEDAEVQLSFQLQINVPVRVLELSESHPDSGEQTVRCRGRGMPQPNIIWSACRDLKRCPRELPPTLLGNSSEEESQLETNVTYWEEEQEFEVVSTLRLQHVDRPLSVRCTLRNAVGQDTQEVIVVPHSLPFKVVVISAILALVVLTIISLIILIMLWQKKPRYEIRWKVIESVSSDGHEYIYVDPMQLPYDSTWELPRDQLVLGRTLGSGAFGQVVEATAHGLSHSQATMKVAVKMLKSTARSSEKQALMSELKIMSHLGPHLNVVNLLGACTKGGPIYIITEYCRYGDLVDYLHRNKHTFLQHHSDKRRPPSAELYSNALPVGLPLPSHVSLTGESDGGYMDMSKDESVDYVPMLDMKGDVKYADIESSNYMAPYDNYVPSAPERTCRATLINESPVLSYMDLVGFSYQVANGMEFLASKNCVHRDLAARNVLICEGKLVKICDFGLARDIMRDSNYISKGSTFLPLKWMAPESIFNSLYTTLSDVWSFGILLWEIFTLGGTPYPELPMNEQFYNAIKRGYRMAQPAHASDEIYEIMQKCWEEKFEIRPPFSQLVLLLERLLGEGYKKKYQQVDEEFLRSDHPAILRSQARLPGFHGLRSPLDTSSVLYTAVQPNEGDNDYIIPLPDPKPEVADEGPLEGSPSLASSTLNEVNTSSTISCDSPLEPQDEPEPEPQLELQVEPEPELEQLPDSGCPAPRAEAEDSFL

T2 sequence (P16234 whole entry): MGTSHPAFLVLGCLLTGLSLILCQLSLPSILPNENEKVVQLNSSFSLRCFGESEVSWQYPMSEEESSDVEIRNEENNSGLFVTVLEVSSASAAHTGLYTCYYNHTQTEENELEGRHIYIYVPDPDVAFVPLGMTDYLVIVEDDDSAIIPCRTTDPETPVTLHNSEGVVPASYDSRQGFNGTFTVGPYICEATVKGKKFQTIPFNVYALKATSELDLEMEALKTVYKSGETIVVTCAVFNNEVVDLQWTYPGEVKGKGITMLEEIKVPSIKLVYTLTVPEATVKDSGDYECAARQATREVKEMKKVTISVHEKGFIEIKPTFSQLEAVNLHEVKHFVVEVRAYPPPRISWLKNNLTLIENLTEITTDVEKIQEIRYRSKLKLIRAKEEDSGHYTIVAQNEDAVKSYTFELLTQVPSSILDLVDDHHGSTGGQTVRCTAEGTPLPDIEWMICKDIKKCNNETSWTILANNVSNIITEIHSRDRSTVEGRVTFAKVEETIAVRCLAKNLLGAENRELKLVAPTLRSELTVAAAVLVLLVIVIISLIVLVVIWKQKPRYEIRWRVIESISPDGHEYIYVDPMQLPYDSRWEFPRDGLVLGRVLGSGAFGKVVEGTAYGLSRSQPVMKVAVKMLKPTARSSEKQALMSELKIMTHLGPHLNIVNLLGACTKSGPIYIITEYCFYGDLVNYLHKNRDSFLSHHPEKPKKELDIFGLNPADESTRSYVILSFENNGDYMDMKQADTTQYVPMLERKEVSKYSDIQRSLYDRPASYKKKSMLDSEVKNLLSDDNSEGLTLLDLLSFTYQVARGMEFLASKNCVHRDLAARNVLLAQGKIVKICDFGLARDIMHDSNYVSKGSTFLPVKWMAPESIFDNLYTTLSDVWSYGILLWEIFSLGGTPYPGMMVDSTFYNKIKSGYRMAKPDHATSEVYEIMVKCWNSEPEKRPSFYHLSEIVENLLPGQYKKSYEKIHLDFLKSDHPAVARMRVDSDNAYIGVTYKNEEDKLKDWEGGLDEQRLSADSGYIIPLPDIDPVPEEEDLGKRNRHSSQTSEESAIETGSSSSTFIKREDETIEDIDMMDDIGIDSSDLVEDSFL
Vascular endothelial growth factor receptor 2, sequence (P35968 whole entry): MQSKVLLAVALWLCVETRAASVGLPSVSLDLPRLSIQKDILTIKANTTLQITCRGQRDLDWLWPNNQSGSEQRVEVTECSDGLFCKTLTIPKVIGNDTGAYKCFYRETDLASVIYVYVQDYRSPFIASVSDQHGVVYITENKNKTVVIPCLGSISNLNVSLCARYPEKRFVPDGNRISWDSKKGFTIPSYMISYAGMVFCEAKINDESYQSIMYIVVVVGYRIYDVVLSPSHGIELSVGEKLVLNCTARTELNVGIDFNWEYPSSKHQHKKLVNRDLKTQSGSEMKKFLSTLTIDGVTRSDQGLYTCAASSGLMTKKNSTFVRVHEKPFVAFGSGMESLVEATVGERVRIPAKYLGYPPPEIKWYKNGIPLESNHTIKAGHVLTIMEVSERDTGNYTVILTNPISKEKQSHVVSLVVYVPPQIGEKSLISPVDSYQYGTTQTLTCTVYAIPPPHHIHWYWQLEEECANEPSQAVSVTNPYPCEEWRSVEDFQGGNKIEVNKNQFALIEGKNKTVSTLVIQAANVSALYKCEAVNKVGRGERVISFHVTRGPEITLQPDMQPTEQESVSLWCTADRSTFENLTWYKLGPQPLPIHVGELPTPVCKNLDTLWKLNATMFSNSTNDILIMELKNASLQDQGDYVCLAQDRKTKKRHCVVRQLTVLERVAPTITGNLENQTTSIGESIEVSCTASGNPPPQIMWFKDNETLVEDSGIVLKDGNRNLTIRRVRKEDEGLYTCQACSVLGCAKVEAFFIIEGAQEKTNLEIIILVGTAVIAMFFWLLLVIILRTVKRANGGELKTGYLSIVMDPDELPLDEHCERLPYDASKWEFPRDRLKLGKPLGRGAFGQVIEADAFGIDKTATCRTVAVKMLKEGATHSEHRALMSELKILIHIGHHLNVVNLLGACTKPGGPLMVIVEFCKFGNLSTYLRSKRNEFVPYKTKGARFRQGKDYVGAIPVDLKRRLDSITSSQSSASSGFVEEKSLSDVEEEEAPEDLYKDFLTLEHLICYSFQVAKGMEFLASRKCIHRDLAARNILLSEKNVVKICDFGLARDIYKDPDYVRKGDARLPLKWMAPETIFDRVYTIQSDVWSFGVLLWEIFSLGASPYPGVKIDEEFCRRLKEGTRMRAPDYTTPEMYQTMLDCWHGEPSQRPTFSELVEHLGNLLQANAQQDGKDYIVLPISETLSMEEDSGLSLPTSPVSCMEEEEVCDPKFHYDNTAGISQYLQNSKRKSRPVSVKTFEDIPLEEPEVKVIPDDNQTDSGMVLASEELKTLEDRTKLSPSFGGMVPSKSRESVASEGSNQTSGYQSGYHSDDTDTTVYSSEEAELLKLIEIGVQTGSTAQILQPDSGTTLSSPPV
Cytochrome P450 2D6, sequence (P10635 whole entry): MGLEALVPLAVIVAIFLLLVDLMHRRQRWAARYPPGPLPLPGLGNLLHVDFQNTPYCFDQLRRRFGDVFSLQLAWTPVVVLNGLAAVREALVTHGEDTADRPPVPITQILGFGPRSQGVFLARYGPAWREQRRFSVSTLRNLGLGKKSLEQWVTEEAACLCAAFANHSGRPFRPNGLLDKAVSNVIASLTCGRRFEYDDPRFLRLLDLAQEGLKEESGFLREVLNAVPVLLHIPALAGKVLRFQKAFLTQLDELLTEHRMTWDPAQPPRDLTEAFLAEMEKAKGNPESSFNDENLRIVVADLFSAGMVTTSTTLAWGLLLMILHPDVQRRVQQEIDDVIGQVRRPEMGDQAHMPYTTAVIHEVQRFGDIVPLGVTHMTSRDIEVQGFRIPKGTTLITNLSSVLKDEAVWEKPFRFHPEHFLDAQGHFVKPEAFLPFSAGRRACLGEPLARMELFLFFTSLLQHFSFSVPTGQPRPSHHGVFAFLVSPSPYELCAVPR
Mast/stem cell growth factor receptor Kit, sequence (P10721 whole entry): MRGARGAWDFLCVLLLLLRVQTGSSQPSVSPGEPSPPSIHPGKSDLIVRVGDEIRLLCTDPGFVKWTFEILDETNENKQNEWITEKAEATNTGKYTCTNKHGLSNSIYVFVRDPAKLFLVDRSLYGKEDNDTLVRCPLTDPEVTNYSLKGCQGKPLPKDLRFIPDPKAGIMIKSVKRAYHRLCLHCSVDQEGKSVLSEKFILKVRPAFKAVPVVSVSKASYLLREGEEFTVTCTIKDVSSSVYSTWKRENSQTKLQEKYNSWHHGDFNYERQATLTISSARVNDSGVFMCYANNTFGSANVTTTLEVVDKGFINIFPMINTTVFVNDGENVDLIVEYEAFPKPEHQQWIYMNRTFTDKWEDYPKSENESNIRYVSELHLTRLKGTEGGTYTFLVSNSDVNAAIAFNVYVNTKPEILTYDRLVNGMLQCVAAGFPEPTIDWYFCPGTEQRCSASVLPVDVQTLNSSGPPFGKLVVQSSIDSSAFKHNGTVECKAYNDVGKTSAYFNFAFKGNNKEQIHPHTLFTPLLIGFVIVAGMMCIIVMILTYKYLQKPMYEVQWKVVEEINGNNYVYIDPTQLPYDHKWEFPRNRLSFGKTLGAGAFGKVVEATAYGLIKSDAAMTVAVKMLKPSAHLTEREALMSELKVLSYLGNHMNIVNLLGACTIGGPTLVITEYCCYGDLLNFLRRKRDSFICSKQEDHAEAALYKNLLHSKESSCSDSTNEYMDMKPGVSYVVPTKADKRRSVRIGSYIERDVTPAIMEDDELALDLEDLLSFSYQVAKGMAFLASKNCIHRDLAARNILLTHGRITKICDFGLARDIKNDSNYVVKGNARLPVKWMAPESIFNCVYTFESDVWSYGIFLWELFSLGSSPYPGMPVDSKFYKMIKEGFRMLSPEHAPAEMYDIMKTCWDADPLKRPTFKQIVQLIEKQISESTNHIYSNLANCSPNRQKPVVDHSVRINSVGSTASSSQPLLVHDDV

| SMILES | IC50 (Bcr/Abl fusion protein) [nM] | IC50 [1] [nM] | GI50 (K562 [2]) [nM] | GI50 (K562 [3]) [nM] | GI50 [4] [nM] | inhibition [5] | IC50 [6] [nM] | IC50 [7] [nM] | IC50 [8] [nM] | IC50 [9] [nM] | IC50 (Cytochrome P450 2D6) [nM] | fraction unbound [10] | inhibition [11] [%] | inhibition (Mus musculus) | inhibition [12] [%] | inhibition [13] [%] |
| --- | --- | --- | --- | --- | --- | --- | --- | --- | --- | --- | --- | --- | --- | --- | --- | --- |
| CCN1CCN(Cc2ccc(NC(=O)CNc3ccc(-c4ccc(NC(=O)C5CC5)nc4)cc3)cc2C(F)(F)F)CC1 | 89 | 180 | 51 | 58 | 15 | Dose-dependent effect | 888 | 20 | 24 | 672 | > 30000 | 0.0008 | > 99 | Active | > 99 | > 99 |
| CN1CCN(Cc2ccc(NC(=O)CNc3ccc(-c4ccc(NC(=O)C5CC5)nc4)cc3F)cc2C(F)(F)F)CC1 | 10 | 280 | 12 | 12 | 1 | Dose-dependent effect | 1510 | 20 | 21 | 1280 | > 30000 | 0.0022 | > 99 | Active | > 99 | > 99 |

Reference: ChEMBL document CHEMBL3804768, “Structure-Activity Relationship Studies of Mitogen Activated Protein Kinase Interacting Kinase (MNK) 1 and 2 and BCR-ABL1 Inhibitors Targeting Chronic Myeloid Leukemic Cells” (J Med Chem, 2016)
